This is an account of results in the EternaBench riboswitch data.

For this data set, the system named is MS2 coat protein. The experiment in a line: apparent Kd, MS2 coat protein; higher = weaker binding; RNA-MaP array; FMN 200 µM where present. In short, it runs like this: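 In 100 mM Tris-HCl pH 7.5, 80 mM KCl, 4 mM MgCl2, BSA, DTT, yeast tRNA and Tween-20, SNAP-549-labelled MS2 coat protein was titrated from 0.7 or 1.5 nM, doubling to 3 µM, over designs transcribed by stalled E. coli RNA polymerase on Illumina sequencing-chip clusters. This was done first without ligand, then with ligand held constant. After green signal was normalised to red-channel RNA signal and control-cluster median Fmax, the apparent Kd was taken as the median of filtered per-cluster binding-curve fits.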

Where [1] appears, read: designed as: OFF switch for flavin mononucleotide, no ligand.
Setting [2] is: ligand present: flavin mononucleotide, designed as: OFF switch for flavin mononucleotide.
The mark [3] stands for this setting: designed as: ON switch for flavin mononucleotide, no ligand.
The mark [4] stands for this setting: ligand present: flavin mononucleotide, designed as: ON switch for flavin mononucleotide.

For “AGUACCAUGUAGAAGGGAUAUCUGAUUCAGAUAUCAGGAUAUACAUGAGGAUCACCCAUGUAAAUGUACUCCACGAAAGUGGAA”, the “apparent Kd” value is, setting by setting: under setting [1], 22.1 nM; under setting [2], 63.8 nM.
For “GUCAGUCGAGGAUAUACGAUCGUGCUUCGGCACGUAAGAUCACAUGAGGAUCACCCAUGUAGAAGGCGACUGAC” the same measures were 32.5 nM and 257 nM.
The matching figures for “AUGUUGCGAGGAUAUAUUUACUGGUUGUUGUUUGGUUGGGAACAUGAGGAUCACCCAUGUAGAAGGUGCAUAAC”: 54.5 nM and 49.9 nM.
The matching figures for “AAAAAGCGAGGAUAUACAUGAGGAUCACCCAUGUGAAAAAAAAAAAAAAAAAAAAAAAGUAGAAGGCGCAAAAA”: 85.8 nM and 65.3 nM.
Consider “GUCCCGAGGGAGAAGGGCUAGGAGGUCCAGCUUAUGUGUGUUGCAACAUGAGGAUCACCCAUGUAGCAGGAUAUCCCUUGUACA”, for which the “apparent Kd” value reads like this: under setting [1], 52.2 nM; under setting [2], 219 nM.
Take “AGUUUUGUACAUGAGGAUCACCCAUGUUAAUAUGUGGUAGUCAGAAGGCAUUGUUAGAGUUUAAAUGAGGAUAUGAAUAUUCAG”: the “apparent Kd” value under setting [3] is 72.8 nM and the “apparent Kd” value under setting [4] amounted to 33 nM.
For “GACAUACAUGAGGAUCACCCAUGUUCAGACGAACAAGGAUAUGUGUGGAAACCAUACUAUACAGAAGGUGUCUGUC” the same measures were 78.4 nM and 36 nM.
The matching figures for “AGGGAGGGCGUGGAGGCGGAGGGACGAGAAGGUACACAUGAGGAUCACCCAUGUAGAGUGGGAGGUAAGGAUAUUGGAUGGUGG”: 101 nM and 66.9 nM.
For “CAGGUAGCUACAGGAUAUACACAGCUCAGUAAACUGAGCAAAACAACUACAUGAGGAUCACCCAUGUAGAAGGGUAGCUGCCUG”, the “apparent Kd” value is, setting by setting: under setting [1], 17 nM; under setting [2], 17.1 nM.
Consider “GGUGUCGCAUGAGGAUAUGGUCAGCUUUGCUGACCAGAAGGCAUGUCAAUAGACAUGAGGAUCACCCAUGUAGUUAAGACACCA”, for which the “apparent Kd” value runs as follows: under setting [3], 739 nM; under setting [4], 48.2 nM.
On to “AGAUGUACCUAGGAUAUCCGUCGAAUUGGACUAGGAGAAGGAGGUACAUGAGGAUCACCCAUGUAUGACUCCUG”, for which the “apparent Kd” value runs as follows: under setting [1], 10.5 nM; under setting [2], 13.1 nM.
As to “ACGCGUUGGGAGAAGGUACAUUAAAUUAGUUACACAUGAGGAUCACCCAUGUAAGGAUAUCCCAUCGUGUAAUAUUAUACAGCA”, the “apparent Kd” value under setting [1] turned out to be 9.76 nM and the “apparent Kd” value under setting [2] worked out at 9.62 nM.
For “AAGGAGUGAGGAUAUGCUGCUCGUCACUUGCGUGAUGAGUAGCAGAAGGCACAUGAGGAUCACCCAUGUAAAGA” the same measures were 44.9 nM and 54.5 nM.
Consider “GCAGCACUGUUUUACAUGAGGAUCACCCAUGUCGAUUGUUAUGAGGAUAUGCAUCGUAUGAAGAUGCAGAAGGCAUUGUGCUGC”, for which the “apparent Kd” value under setting [3] came out at 8.32 nM and the “apparent Kd” value under setting [4] worked out at 5.48 nM.
For “AAUAGUAUUGUAGGAUAUGUUAUUUUCUAACAUGAGGAUCACCCAUGUAAUAUAGGGUUGUUUCUACAGAAGGACAAUUUAUUA” the same measures were 509 nM and 387 nM.
As for “AAAACAUGAGGAUCACCCAUGUUUAGAUCGGUCAAUAGAAGUGAGGAUAUACGAAGUUAAGGCUGGUAGAAGGCACUGGGUACA”, the “apparent Kd” value is, setting by setting: under setting [3], 32.4 nM; under setting [4], 32.2 nM.
As to “AGUGUCAUUUAGAAGGCCUCAUGACAUGAGGAUCACCCAUGUUAUCAUGGGAGGAUAUGGAUGAUAUAGUUAUGUUUCGUAGUA”, the “apparent Kd” value runs as follows: under setting [3], 307 nM; under setting [4], 112 nM.
For “AGGGUAUGAACAUGAGGAUCACCCAUGUACUAGGAAACGAAUGAGGAUAUCGAUAGCAAAGCUAUCGAGAAGGCAUGGGACCCU” the same measures were 322 nM and 59.2 nM.
Regarding “ACGGCUAACCCAGUUUAGAUCUCAAGAAGGGUACACUGGGCAAGGUACAUGAGGAUCACCCAUGUACAGGAUAUUGAGAUGAGA”, the “apparent Kd” value by setting is: under setting [1], 12.1 nM; under setting [2], 34.1 nM.
As for “GCCUCACAUGAGGAUCACCCAUGUCAGGAUAUAGGAGACGGCAGAAAUUCUGCCGUCGCUAGAAGGGACUGGCA”, the “apparent Kd” value runs as follows: under setting [1], 44.2 nM; under setting [2], 86.9 nM.
As to “UUUGUAAUGUCAGGAUAUAUAAUAAGUCAUACAGUAGAAGGGAUAAUUAUACUCAUGUACAUGAGGAUCACCCAUGUUAAAUAU”, the “apparent Kd” value stood at 80.1 nM under setting [3] and 45.6 nM under setting [4].
On to “UGAUCUUUUGUUAGGAUAUGCUGGCUGAAAAGUCAGCAGAAGGGACAUGAGGAUCACCCAUGUUCUCUCUUUUU”, for which the “apparent Kd” value is, setting by setting: under setting [1], 9.66 nM; under setting [2], 13.6 nM.
The matching figures for “GCAAUGUAAGGAUAUUCGGAGUCCUGCCGGGCAGGUAGGUUGGAGAAGGUACAUGAGGAUCACCCAUGUGAGCC”: 48.6 nM and 170 nM.
For “GAUAGGACAGAGAAGGACAUAGCUAGAGAUACUAGCAUAUGAACCUUCACAUGAGGAUCACCCAUGUAGGAUAUCUGUCCUAUC” the same measures were 3.51 nM and 3.96 nM.
With “GGAUCAAUAGUCCACAUGAGGAUCACCCAUGUAGUAUUUUACAAGGAUAUGGUGGGACUUCGUGGCCAGAAGGUGUAAAGGAUC”, the “apparent Kd” value runs as follows: under setting [3], 194 nM; under setting [4], 99.7 nM.
“GCAUCCUGGUAGAAGGGACAUCGGCUGGUAAGCAUCAUCUCCUUCUCACAUGAGGAUCACCCAUGUCAGGAUAUACCAGGACGC”: the “apparent Kd” value under setting [1] amounted to 12.3 nM and the “apparent Kd” value under setting [2] was 42.1 nM.
“GCCAUCGUACGAGGAUAUGGCACCGAAACGGUGCCAGAAGGCGUGUCAAUAGACAUGAGGAUCACCCAUGUAUUAUCGAUGGCA”: the “apparent Kd” value by setting is: under setting [3], 23.2 nM; under setting [4], 17.6 nM.
As for “AUCAUGUGAGGAUAUAAAAUGAAUAUAAAUUAUUAUCUUGAUUAGAAGGCACAUGAGGAUCACCCAUGUCUGAA”, the “apparent Kd” value under setting [1] was 32.5 nM and the “apparent Kd” value under setting [2] was determined as 39.2 nM.
On to “GCACGAGACUAAGGAUAUGGUGUACCUACAUGAAACAUGAGGAUCACCCAUGUAGUAAGUAUGAUUCAGAAGGUAGAGACGUGC”, for which the “apparent Kd” value by setting is: under setting [3], 30.4 nM; under setting [4], 18.3 nM.
The matching figures for “GCUGUAUAUGAGAAGGCGAUCAUGAAACAUGAUCGAGGAUAUCAUGUUUACAUGAGGAUCACCCAUGUAUGGGUAUAAUGCAGC”: 417 nM and 24.1 nM.
Turning to “AUAUCCAAUCAAGGAUAUGUAUUAAAGAUUUGAAAACAUGAGGAUCACCCAUGUAUAUGGUGGGAACAGAAGGUGAAUAAGUAA”, the “apparent Kd” value is, setting by setting: under setting [1], 140 nM; under setting [2], 164 nM.
On to “GUAGCUAUCGGAGGAUAUUCAUACCGGAAACGGACAUGAGGAUCACCCAUGUGUCGAAAGCCUUGGGAGAAGGCCGAUAGCUAC”, for which the “apparent Kd” value is, setting by setting: under setting [3], 181 nM; under setting [4], 59.2 nM.
On to “GAUUCACAUGAGGAUCACCCAUGUGAGGAUAUAGUGCAGGAGGUGAAUGUCCACCUCUCUAGAAGGCACACGGG”, for which the “apparent Kd” value is 22.3 nM under setting [1] and 23.6 nM under setting [2].
Turning to “AAAAAACAUGAGGAUCACCCAUGUCCUCGGACAUGAGGAUAUGUACAGACUUCGGUCUGUACAGAAGGCAUGUCUU”, the “apparent Kd” value reads like this: under setting [3], 302 nM; under setting [4], 308 nM.
On to “GUUGGGUGUCAUGUCGCACAUGAGGAUCACCCAUGUAGGAGGUAGGAUAUCCACGAGUAACAAGAGGAGAAGGGCCGUUAGCGU”, for which the “apparent Kd” value is, setting by setting: under setting [1], 27.9 nM; under setting [2], 33.6 nM.
“GAAUAUUCGUUGAACAUGAGGAUCACCCAUGUAACUUGACAUGAGGAUAUGGAUUCUAAUUGGAUCCAGAAGGUAUGAAUAUUC”: under setting [4], the “apparent Kd” value is 91.8 nM.
On to “UGAUAGGACAGAGGAUAUACCGAUAGGAUCUACUAUCGAACAAUUCUCACAUGAGGAUCACCCAUGUAGAAGGCUGUCCUAUCU”, for which the “apparent Kd” value runs as follows: under setting [1], 15.8 nM; under setting [2], 30.2 nM.
The matching figures for “CUUUAGUAAGGAUAUCAGCUUAGGAGGUUGGUAAUGAGAGCUGAGAAGGUACAUGAGGAUCACCCAUGUUAGUU”: 17.3 nM and 19.7 nM.
Take “GUAGCAAUCGGAGGAUAUUCAUGAUACAUGAGGAUCACCCAUGUUAAUAUGGGAGAAGGCCGAUUGCUACAAGAGCGAAAGCUC”: the “apparent Kd” value was determined as 47.9 nM under setting [3] and 8.05 nM under setting [4].
Turning to “GGAAAUCAUGUAGGAUAUGCAUGGCGAAGCUACGCAGAAGGACAUGAGGAUCACCCAUGUUAUAGCUACCAAGUUAGGUGGCAA”, the “apparent Kd” value under setting [1] turned out to be 139 nM and the “apparent Kd” value under setting [2] was determined as 144 nM.
For “UAAAAGUAGGUAGGAUAUCAUCACGGAAGAUCCUGGAUACUUAGUACAUGAGGAUCACCCAUGUAUGAGAAGGACCAGUGUUUG”, the “apparent Kd” value under setting [1] worked out at 12.5 nM and the “apparent Kd” value under setting [2] came out at 14.8 nM.
Consider “AAUAAUUAGUAAGGAUAUACUAGUGAUUAGCUUGUAGAAGGUACAGUCUUAUGUAUAAUAAAUUAACAUGAGGAUCACCCAUGU”, for which the “apparent Kd” value runs as follows: under setting [3], 11.6 nM; under setting [4], 9.86 nM.
As for “UCUCGGAGCAGAGGAUAUUACAUGAGGAUCACCCAUGUAUGAACCAAUAGCUGGAAACAGCAAUGUAAGAAGGCUGCUCCGACA”, the “apparent Kd” value is 12.4 nM under setting [1] and 169 nM under setting [2].
Consider “ACAUGAGGAUCACCCAUGUUUGCAUAGGAUAUUGAGGAUUAGGGAUGUUUUUUUGGAUUUGCCCACAAGAAGGAUGUAUGUUUU”, for which the “apparent Kd” value reads like this: under setting [3], 8.56 nM; under setting [4], 7.96 nM.
Regarding “CGAUAGGACAGAGGAUAUACACAUGAGGAUCACCCAUGUGAUUACAACGCUUAAGCUUCAAACAUGUAGAAGGCUGUCCUAUCG”, the “apparent Kd” value reads like this: under setting [1], 10.8 nM; under setting [2], 19.4 nM.
On to “UGGUACAUCGGAGGAUAUCAUGUGAUAACAUGAGGAUCACCCAUGUCGAUGGAGACAUCGGAGAUUGAGAAGGCCGAUGUACCU”, for which the “apparent Kd” value runs as follows: under setting [3], 801 nM; under setting [4], 84.2 nM.
In the case of “UUUUAACAUGAGGAUCACCCAUGUGAGGAUAUCGAAAUUUAUAUUUAUAUUAAUAUUUCGAGAAGGCACAUUUU”, the “apparent Kd” value under setting [1] turned out to be 195 nM and the “apparent Kd” value under setting [2] was 191 nM.
For “CUCAGACAUGAGGAUCACCCAUGUGAGGAUAUGAUGCAGCAGUGGUCUACGCUGUGCAUCAGAAGGCACAUGUG” the same measures were 36.5 nM and 12.5 nM.
